Source: PubChem BioAssay (several laboratories)
In the library only some 1.8% were active in any assay of this set; here they are far more common.
Runt-SMMHC FRET: inhibitors of RUNX1 Runt–CBFb-SMMHC binding, primary screen, biochemical, FRET, Cerulean-Runt, Venus-CBFb-SMMHC, uHTS; inhibition, % at 20 µM; AID 1434, 2008; Cerulean-Runt/Venus-CBFb-SMMHC FRET ratio 530/480, 1 h; hit rate 0.74% among 220,000;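 active = mean inhibition across duplicate retests at 20 µM reaching about 50%, limit read from the data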;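 also: 0% = DMSO wells and 100% = wells with excess untagged CBFb-SMMHC; inhibitors lower the FRET ratio by blocking Runt binding to CBFb-SMMHC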
Runt-CBFb FRET: inhibitors of RUNX1 Runt–CBFb binding, primary screen, biochemical, FRET, Cerulean-Runt, Venus-CBFb, uHTS; Cerulean-Runt/Venus-CBFb FRET ratio 530/480, 1 h; inhibition, % at 20 µM; hit rate 0.46% among 220,000;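 active = inhibition over about 50% at 20 µM in the single-dose screen, limit read from the data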;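 also: 0% = DMSO wells and 100% = excess unlabeled CBFb competitor control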
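test system = Cerulean-Runt domain fusion protein, energy donor | probe or stimulus = Venus-CBFb binding partner, 100 nM | incubation = two 1 h room-temperature incubations shielded from light | detection = fluorescence energy transfer, 422 nm excitation, 530/480 nm emission | measure = loss of energy transfer signal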
Rce1 inh: yeast Rce1p protease inhibitors, primary screen, biochemical, fluorescence, cell-free homogeneous. calls only. hit rate 0.27% among 290,000. yeast membranes, quenched prenylated peptide cleavage fluorescence. CAAX prenyl protease 2 (Saccharomyces cerevisiae (strain ATCC 204508 / S288c)), Q03530;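 active = fall in fluorescence gain of 50% or more versus controls, with final raw signal at or below 3038400; inconclusive = same 50% fall but final raw signal above 3038400; inactive = fall in fluorescence gain under 50%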;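 also: plate controls were neutral control wells for no effect and wells lacking membranes for full effect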
Target sequence (Q03530 whole entry, looked up): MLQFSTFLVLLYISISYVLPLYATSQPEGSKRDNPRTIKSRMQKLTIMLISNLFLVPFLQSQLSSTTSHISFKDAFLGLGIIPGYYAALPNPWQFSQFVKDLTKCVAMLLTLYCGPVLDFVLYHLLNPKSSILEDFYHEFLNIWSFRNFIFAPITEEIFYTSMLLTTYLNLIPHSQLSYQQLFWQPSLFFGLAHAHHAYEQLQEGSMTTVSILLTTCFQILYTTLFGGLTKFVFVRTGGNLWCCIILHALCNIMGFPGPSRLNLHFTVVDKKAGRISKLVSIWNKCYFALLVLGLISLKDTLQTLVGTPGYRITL
Platelet DG rel: inhibitors of platelet dense granule secretion, primary screen, cell-based, MLPCN, human platelets. human platelet-rich plasma, SFLLRN dense granule ATP release, luminescence. inhibition, %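 (compounds screened at 7.5 µM in platelet-rich plasma)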. AID 1663, 2009. hit rate 0.22% among 300,000;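 active = mean replicate score, as percent of positive control, at or above 50; inconclusive = mean below 50 but at least one replicate at or above 50; inactive = mean and every replicate below 50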
RanGTP-Impb inh: inhibitors of RanGTP-importin-beta interaction, primary screen, biochemical, FRET, CFP-Ran, YFP-importin-beta, homogeneous. Ran GTPase (GTP-bound) - importin-beta complex. cell-free CFP-Ran/YFP-importin-beta FRET ratio. inhibition, % (concentration not given with the values). hit rate 1.1% among 300,000. AID 2216, 2009;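 active = more than half of the replicate wells show a fall in the fluorescence ratio signal beyond about 16%, limit read from the data, passing the limit was not always enough; inconclusive = exactly half of the replicate wells pass the set limit; inactive = fewer than half of replicates pass the limit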;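 also: 0% = DMSO wells and 100% = Ran loaded with GDP instead of GTP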
An asterisk follows results filed as active; i = inactive; ? = inconclusive; . = no result given; + = active, no number.

SMILES	Runt-SMMHC FRET	Runt-CBFb FRET	Rce1 inh	Platelet DG rel	RanGTP-Impb inh
O=c1[nH]c(=O)c2nc(-c3ccc(Cl)cc3)cnc2[nH]1	.	20	i	0	94*
CCN1C(=O)c2cccc3c(S(=O)(=O)Nc4ccncc4)ccc1c23	13	-18	i	6	8
CN1CCc2c(sc(NC(=O)CS(=O)(=O)c3ccc(F)cc3)c2C(N)=O)C1	.	.	i	1	163*
O=S(=O)(c1ccc2nc(-c3ccco3)c(-c3ccco3)nc2c1)N1CCOCC1	-21	2	i	-2	9
COC(=O)C1=CN(Cc2cccs2)C=C(C(=O)OC)C1c1cccc(OC)c1OC	41	93*	i	10	71*
COc1ccc(CCNC(=O)Cn2c([N+](=O)[O-])cnc2C)cc1OC	-1	-1	i	17	5
c1csc(-c2nnsc2-c2nc3ccccc3[nH]2)c1	15	4	i	.	1
NS(=O)(=O)c1ccc(NC(=O)C(Sc2ccccc2)c2ccccc2)cc1 (stereo not given)	0	0	i	-2	7
CCOc1cccc(C2C(C#N)=C(N)Oc3cc(C)n(Cc4ccccn4)c(=O)c32)c1OCC (stereo not given)	-8	-3	i	4	4
Cc1cccc2sc(NC(=O)CN3C(=O)NC4(CCCC4)C3=O)nc12	.	.	i	-8	3
Cc1ccc(S(=O)(=O)N2CCOCC2)cc1NC(=O)COC(=O)Cc1ccsc1	0	2	i	8	-2
CC(=O)c1c(N2CCN(Cc3ccccc3)CC2)nc(=S)n(-c2ccccc2)c1C	98*	46	i	-2	85*
CC(=O)/C(C#N)=C1\NC(=O)C(Cc2ccc(C)c(C)c2)S1 (stereo not given)	-2	6	i	-9	-1
COc1ccc(N2CC(C(=O)N[C@@H](C)C(=O)NCCc3ccccc3)CC2=O)cc1 (stereo not given in full)	.	.	i	5	2
Cn1c(CNC(=O)C2CCC(=O)N(CCc3cccc(F)c3)C2)nc2ccccc21 (stereo not given)	.	.	i	-1	-1
O=C(NCc1ccccc1F)C1CCCN1C(=O)Nc1ccccc1 (stereo not given)	.	.	i	3	-2
COC(=O)c1ccc2nc(-c3ccc4c(c3)OCO4)cn2c1	1	-3	i	6	-2
CCC1(c2ccc(F)cc2)NC(=O)N(CC(=O)Nc2ccccc2C)C1=O (stereo not given)	.	.	i	-1	1
CCC(=O)Nc1sc2c(c1C(N)=O)CCN(C(C)=O)C2	-3	.	i	11	1
COc1ccc(C(=O)Nc2ccccc2C(=O)N/N=C/c2cccc3ccccc23)cc1	-4	.	i	92*	2
Cc1c(C(=O)NNC(=S)Nc2cccc(Cl)c2)nnn1-c1ccccc1	0	6	i	4	-1
Cc1cc(NCCCO)n2c(nc3ccccc32)c1C#N	39	10	i	-3	56*
Cc1ccc(-c2cc[n+](Cc3ccccc3)cc2)cc1	0	1	i	.	.
COc1ccc(-c2oc3ccc(N4CCOCC4)cc3c2C#Cc2ccc(N)cc2)cc1	.	.	+	-13	1
O=C(CN1C(=O)COc2ccc(Cl)cc21)Nc1ccc2c(c1)OCCO2	0	2	i	9	6
SMILES	Runt-SMMHC FRET	Runt-CBFb FRET	Rce1 inh	Platelet DG rel	RanGTP-Impb inh
CC(C)CCNC(=O)NC(=O)Cn1cc(C(F)(F)F)ccc1=O	0	0	.	.	.
CCOc1ccc2nc(NC(=O)c3ccc(C)o3)sc2c1	.	.	i	61*	-2
CCCc1cc(=O)[nH]c(SCC(=O)Nc2oc(C)c3c(C)n[nH]c(=O)c23)n1	.	.	i	-7	6
O=C1/C(=C/c2ccc(O)c(O)c2)Oc2cc(O)ccc21	55*	-81	.	.	.
CCN1/C(=C2/SC(=S)N(NC(C)=O)C2=O)Sc2ccc(Cl)cc21	.	.	i	-7	33*
O=C(NC1CC1)C1CCN(C2CCN(C(=O)c3c(F)cccc3Cl)CC2)CC1	.	.	i	-3	3
COc1ccc(CCn2c(N)c(C(=O)NCc3ccco3)c3nc4ccccc4nc32)cc1OC	25	8	i	-1	39*
Cc1c(O)ccc2c(CN3CCN(C/C=C/c4ccccc4)CC3)cc(=O)oc12	81*	44	i	0	52*
CC(=O)N1c2ccc(S(=O)(=O)NCC3CCC(C(=O)Nc4cccc(C)n4)CC3)cc2CC1C (stereo not given)	.	.	i	-2	1
Cc1cc(C(=O)COc2cccc3cccnc23)c(C)n1C	-2	4	i	-2	90*
CC(CCc1ccccc1)NCC(O)c1ccc(O)c(C(N)=O)c1 (stereo not given)	-2	-1	+	7	0
Cc1ccc2nc3c(cc(C(=O)NCCc4ccccc4)c(=N)n3CCN3CCOCC3)c(=O)n2c1	.	.	i	3	159*
COc1ccc(C2CCCN2C(=S)Nc2ccc(C)cc2Cl)cc1OC (stereo not given)	0	2	i	-1	0
Cc1oc(/N=C/c2ccccc2O)c(C#N)c1C	1	0	i	-6	2
N#C/C(=C\c1c[nH]c2ccccc12)C(=O)Nc1ncc(Cc2ccc(Cl)cc2Cl)s1	-187	-207	i	-2	46*
O=C(O)CCC(=O)N1CCN(c2nc(-c3ccccc3)c3cc(Br)ccc3n2)CC1	.	.	i	3	28*
CCOC(=O)C1CCCN(C(=O)Cn2sc3nc(C)cc(C)c3c2=O)C1 (stereo not given)	59*	-15	i	15	0
CC(Oc1ccc(Cl)cc1Cl)C(=O)Nc1ncccn1 (stereo not given)	-5	-2	i	0	-1
CCOC(=O)C1=C(C)N(C)C(=S)NC1c1c(OCC)ccc2ccccc12 (stereo not given)	0	-2	.	6	3
N#CCc1cnc2ccccc2n1	-5	1	i	6	29*
COc1ccc(CNC(=O)C2CCN(S(=O)(=O)c3ccc4c(c3)N(C(C)=O)CCO4)CC2)cc1	.	.	i	-11	-3
Cc1nnc(SCc2nnc(-c3cccs3)o2)s1	-2	1	i	2	175*
Cc1ccc(NC(=O)Nc2cc(Cl)ccc2C2COC(=O)C2=N)cc1 (stereo not given)	-12	-1	i	2	5
O=S(=O)(Nc1nc2ccccc2nc1N1CCc2ccccc2C1)c1ccc(Cl)cc1	8	-1	i	11	-6
O=C1Nc2ccccc2/C1=N/c1sc2c(c1C(=O)NCCc1ccccc1)CCCC2	1	5	i	4	-3
CCc1cc2c(CN3CCN(C)CC3)cc(=O)oc2cc1O	57*	18	i	-1	114*
Cc1cccc(OCC(=O)N2CCc3ccccc3C2)c1	.	.	i	-2	5
